Measured values reported in ChEMBL document CHEMBL4699492, “Discovery of Novel Pyrazolo[3,4-b] Pyridine Derivatives with Dual Activities of Vascular Remodeling Inhibition and Vasodilation for the Treatment of Pulmonary Arterial Hypertension” (J Med Chem, 2020).

Legend:
[1] = Antiproliferative activity against HLF1 cells assessed as reduction in TGFbeta-induced cell proliferation measured after 48 hrs by CCK8 assay; assay type: functional, cell-based; settings: Homo sapiens, HLF1, 48 h
Summary of the method: (§1)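 HPASMCs grown in high-glucose D-MEM with 20% FBS and HLF1 in D-MEM/F-12 (1:1) with 10% FBS. Cells stimulated with TGF-β (10 ng/mL) at 37 °C, 5% CO2, then exposed to a concentration range for 48 h. CCK-8 added for 4 h and absorbance read at 490 nm. IC50 derived from the curves.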

Aorta [2] = experiment: Vasodilating activity in Sprague-Dawley rat aortic rings assessed as reduction in phenylephrine-induced contractions; assay type: functional, tissue-based
Summary of the method: (§2)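 Thoracic aorta from male SD rats (250-280 g) anesthetized with chloral hydrate, cut into 4 mm rings. Rings held in Krebs-Henseleit at 37 °C gassed with 95% O2/5% CO2, under 2 g resting tension, equilibrated 60 min, and precontracted with 10^-7 M phenylephrine. Cumulative concentrations of 3×10^-9 to 10^-6 M (final) applied. Percent relaxation of the initial contraction taken at 1 µM, and EC50 derived.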

[3] = Antiproliferative activity against HPASMC assessed as reduction in TGFbeta-induced cell proliferation measured after 48 hrs by CCK8 assay; assay type: functional, tissue-based; settings: Homo sapiens, Pulmonary Artery Smooth Muscle Cells; summary of the method: as §1
Aorta [4] = experiment: Vasodilating activity in Sprague-Dawley rat aortic rings assessed as reduction in phenylephrine-induced contractions at 1 uM relative to control; assay type: functional; summary of the method: as §2
[5] = target: cGMP-specific 3',5'-cyclic phosphodiesterase (Homo sapiens) (UniProt O76074); settings: dose 2.0 nM, time 15.0 min

Structure (SMILES)	EC50 (Aorta [2]) [µM]	inhibition [5] [%]	IC50 [1] [µM]	IC50 [3] [µM]	Emax at 1 µM (Aorta [4]) [%]
Cc1nn(-c2ccccc2)c2nc(OCc3ccccc3F)c(-c3nc(N)c(N(C)C)c(N)n3)cc12	1.1	–	> 100	56.5	46.1
Cc1nn(-c2ccccc2)c2nc(O)c(-c3nc(N)cc(N)n3)cc12	–	–	> 100	40.6	–
Cc1nn(-c2ccccc2)c2c1cc(-c1nc(N)c(N3CCOCC3)c(N)n1)c(=O)n2Cc1ccccc1F	–	–	> 100	> 100	–
COC(=O)Nc1c(N)nc(-c2cc3c(C)nn(-c4ccccc4)c3nc2OCc2ccccc2F)nc1N	5.8	–	> 100	25.5	31.4
Cc1nn(-c2ccccc2)c2nc(OCc3ccccc3F)c(-c3nc(N)c(N4CCCC4)c(N)n3)cc12	12.7	–	> 100	29.3	29.8
CCCc1nn(C)c2c(=O)[nH]c(-c3cc(S(=O)(=O)N4CCN(C)CC4)ccc3OCC)nc12	–	54.9	–	–	–
Cc1nn(-c2ccccc2)c2nc(OCc3ccccc3F)c(-c3nc(N)c(N4CCCCC4)c(N)n3)cc12	0.79	–	> 100	53	47.8

The next lines start with results.

EC50 (Aorta [2]) [µM]	inhibition [5] [%]	Structure (SMILES)	IC50 [1] [µM]	IC50 [3] [µM]	Emax at 1 µM (Aorta [4]) [%]
8.2	–	Cc1nn(-c2ccccc2)c2nc(OCc3ccccc3F)c(-c3nc(N)c(N4CCOCC4)c(N)n3)cc12	> 100	25.2	28.7
1.6	–	Cc1nn(-c2ccccc2)c2nc(OCc3ccc(C(F)(F)F)cc3)c(-c3nc(N)cc(N)n3)cc12	31	20.4	43.4
0.96	–	Cc1nn(-c2ccccc2)c2nc(OCc3ccccc3F)c(-c3nc(N)c(N)c(N)n3)cc12	37.2	22.4	46.7
> 100	–	CCCCOC(=O)Nc1c(N)nc(-c2cc3c(C)nn(-c4ccccc4)c3nc2OCc2ccccc2F)nc1N	52.8	21.7	15.8
